LANA-H2A inh: blocks KSHV LANA binding to histone H2A/H2B | Q9QR71 | AID 2629 | cell-free LANA-H2A/H2B peptide, fluorescence polarization | inhibition, % (no concentration beside the values) | hit rate 0.6% among 320,000; in the data active = inhibition mostly above about 10%, no sharp cut-off; inactive = mostly below about 6.7%
Arrestin-AP2 inh: blocks beta-arrestin peptide binding to AP2 adaptin. hit rate 0.31% among 340,000. inhibition, % at 10 µM. FITC-arrestin peptide / GST-AP2 beads, flow cytometry; AP2 beta2 appendage carries R879A mutation. AID 504490;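 active = inhibition above a set limit, near 3 SD of compounds lacking own fluorescence, cut at about 54% in these data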;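 also: plate controls were DMSO wells for no effect and 5 µM unlabelled arrestin peptide for full effect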
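System: GST-tagged AP2 beta2-adaptin appendage (R879A) on 4 µm glutathione beads / Reagent: FITC-arrestin peptide, 50 nM / Detection: HyperCyt-sampled flow cytometry, FL1 channel, ex 488/em 535 nm / Timing: 12 min plus 1 h, RT / Buffer or medium: PBS plus Tween 20 (0.05%) and BSA (0.1%)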
T cell modulator: T cell immune modulators affecting CD8 T cell-vesicle binding; 2C CD8+ T cell-vesicle binding, flow cytometry; stronger effect = lower value; response (vesicle binding), % at 7 µM; hit rate 0.068% among 330,000;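 active = response, share of CD8 T cells binding vesicles, and their 90th percentile fluorescence all below set limits, cut at about 80% in these data, passing the limit was not always enough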;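 also: values below 100% mean blocked vesicle binding to the CD8+ T cells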
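Test system: purified 2C TCR transgenic mouse naive CD8+ T cells. Probe or stimulus: QL9-peptide-loaded Drosophila micro-vesicles bearing Ld, ICAM-1 and B7-1. Incubation: binding step 1.5 h, 37 °C, antibody labelling 20 min, ice. Measured by: flow cytometry of vesicle-bound cells.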
HDAC3 inhib: blocks human histone deacetylase 3; hit rate 0.15% among 320,000; recombinant HDAC3, fluorogenic peptide/trypsin coupled, fluorescence; AID 2718; inhibition, % at 8.3 µM; O15379; in the data active = inhibition above about 26%, passing the limit was not always enough
Pemphigus Ab inh: blocks pemphigus antibody binding to human desmoglein-3; DSG3-coupled beads, scFv-anti-DSG3-GFP binding, flow cytometry; stronger effect = lower value; binding (percent of control), % at 10 µM; AID 588358; hit rate 0.48% among 310,000;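 active = binding more than 3 SD below its plate's average and above zero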
* = called active by the depositor; i = inactive; ? = inconclusive; . = not tested or not shown; + = active, no number. This is a sample that favours compounds with a hit; in the whole collection about 1.5% have one here.

SMILES | LANA-H2A inh | Arrestin-AP2 inh | T cell modulator | HDAC3 inhib | Pemphigus Ab inh
O=C(NCc1cccs1)c1cnc2ccccn2c1=O | 9.8* | -1 | 345 | 1 | 100
O=c1c2cc(C(F)(F)F)ccc2sn1-c1ccccc1 | . | . | . | . | 68*
COc1ccc(Cl)cc1NC(=O)CSc1nc2[nH]ncc2c(=O)[nH]1 | . | . | . | . | 99
Cc1cc(-c2nnc(SCC(=O)Nc3ccc(F)cc3F)n2N)n[nH]1 | 3 | 17 | 314 | 3 | 99
O=C1CCC(=O)c2ccc3c4c(ccc1c24)CC3 | . | 5 | . | . | 116
O=C(/C=C/c1cc[n+](CC(=O)c2ccc3cccc4c3c2CC4)cc1)c1ccc2cccc3c2c1CC3 | 2 | 7 | 149 | 22 | 63*
Cc1ccc(S(=O)(=O)Nc2c(O)ccc3ccccc23)cc1 | -4 | 7 | 33* | 3 | 106
OC(CNCc1ccccc1)COCc1ccc(Cl)cc1 (stereo not drawn) | 3 | -2 | 420 | -5 | 99
CC(C)(C)c1ccc(NC(=O)CN2C(=O)NC(C)(C3CC3)C2=O)cc1 (stereo not drawn) | -3 | 11 | 369 | 0 | ?
CN(CCOC(=O)c1cccc(F)c1)Cc1ccccc1 | 11* | 19 | 149 | -4 | 91
[O-][n+]1c2ccccc2cc2ccccc21 | 18* | -5 | 434 | -47 | 96
O=S(=O)(NC1CCC(NS(=O)(=O)c2c(F)cccc2F)CC1)c1ccc2c(c1)OCCO2 (stereo not drawn) | 3 | 6 | 770 | 3 | 108
CN(C(=O)c1ccccc1C(=O)OCC(=O)c1ccccc1)c1ccccc1 | 30* | -6 | 297 | 3 | 94
Cn1cc(C(=O)N/N=C/C2=C(N3CCOCC3)C(=C\c3ccccc3)/CC2)ccc1=O | 0 | 1 | 966 | 7 | 126
Cc1nnc(SCC(=O)Nc2cccc(S(=O)(=O)N3CCCC3)c2)n1C1CC1 | . | . | . | . | 102
CCCCCn1nc(C(=O)N(CCOC)c2c(N)n(CCCC)c(=O)[nH]c2=O)c2ccccc2c1=O | 0 | -10 | 428 | 6 | 110
CCCN(CCC)Cc1c(C(=O)N/N=C/c2c[nH]c3ccccc23)nnn1-c1nonc1N | 7 | 9 | 234 | 32* | 103
COc1ccccc1S(=O)(=O)N(C)C[C@@H]1OCc2cn(nn2)CCCC(=O)N([C@H](C)CO)C[C@H]1C | . | . | . | . | 98
CCC/C=C(\CCC)C(NS(=O)(=O)c1ccc(C(F)(F)F)cc1)c1ccccc1 (stereo not drawn) | 0 | . | 154 | 27* | .
O=c1c2cn(Cc3ccccc3)c3ccccc3c-2nn1Cc1ccc(F)cc1Cl | . | 37 | . | . | 88
Cc1ccc(CNC(=O)C2CCC(=O)N2Cc2ccc(F)cc2)cc1 (stereo not drawn) | -3 | 6 | 178 | -5 | 129
COc1ccc(/C=N/NC(=O)c2ccc(COc3cccc4cccnc34)cc2)cc1OC | -1 | -14 | 185 | 4 | 5.2*
CC(C)n1cc(CN2CCC(Oc3ccc(C(=O)N4CCCC4)cc3)CC2)cn1 | 49* | 6 | 428 | 3 | 120
COc1ccc(C2c3c(oc4ccccc4c3=O)C(=O)N2CC2CCCO2)cc1 (stereo not drawn) | 1 | 7 | i | 1 | 94
CC1CN(S(=O)(=O)c2cccc(C(=O)NCc3ccco3)c2)CC(C)O1 (stereo not drawn) | -7 | -8 | 181 | 0 | 104
SMILES | LANA-H2A inh | Arrestin-AP2 inh | T cell modulator | HDAC3 inhib | Pemphigus Ab inh
COCCCN1C(=O)c2ccc(C(=O)N3CCN(c4ccccc4OC)CC3)cc2C1=O | -5 | -6 | 221 | -1 | .
Cc1ccc(N(C(=O)CCC(=O)Nc2ccccn2)C(C(=O)NC(C)C)c2ccc(F)cc2)cc1 (stereo not drawn) | 18* | -2 | 478 | -2 | 100
O=C(Cn1nnc(-c2ccccc2)n1)N/N=C/c1cc([N+](=O)[O-])ccc1O | -6 | 7 | 217 | 0 | 113
CC(=O)Nc1ccc(NC(=O)CCCc2c[nH]c3ccccc23)cc1 | 2 | 11 | 176 | -1 | 95
Fc1cc(Br)ccc1COc1ccc(-c2nnco2)cc1 | 8 | -11 | 313 | -1 | 70
Nc1ccc2nc(SCC(=O)c3ccccc3)sc2c1 | 4 | -8 | 252 | 1 | 92*
O=C(NC1CC1)c1cccc2c1C(=O)c1ccc(N3CCC(N4CCCCC4)CC3)cc1S2(=O)=O | . | . | . | . | 120
O=C(Oc1ccccc1/C=C\C(=O)c1cc2ccccc2o1)c1ccccc1 | 1 | 10 | 226 | -2 | 124
O=C(Cc1cccs1)Nc1ccc(C(=O)O)cc1 | 1 | -10 | 393 | -4 | .
O=C(NCC1CCCO1)c1ccc2c(c1)C(=O)N(c1cccc([N+](=O)[O-])c1)C2=O (stereo not drawn) | -4 | 13 | 160 | -6 | 41*
COc1ccc(S(=O)(=O)N2CC=C(c3ccccc3)CC2)cc1OC | . | . | . | . | 98
CCOc1ccc(NC(=O)COC(=O)CCN2C(=O)C3CC=CCC3C2=O)cc1OCC (stereo not drawn) | 40* | 16 | i | -6 | 95
CNCCCCOc1ccccc1Cc1ccccc1 | 2 | . | 637 | 1 | .
COc1ccc2c(C)cc(SCC(=O)Nc3nsc(-c4ccc(C)cc4)n3)nc2c1 | 1 | 18 | 152 | -6 | 110
CCOc1ccc(N(Cc2cc3cc(C)ccc3[nH]c2=O)S(=O)(=O)c2ccccc2)cc1 | -4 | -17 | 88 | -2 | 111
COc1cc(C(=O)Nc2ccc(Oc3ncnc4sc(-c5ccccc5)cc34)cc2)cc(OC)c1OC | -4 | 1 | 182 | -3 | -10*
CCN1CCN(c2oc(-c3ccccc3C)nc2S(=O)(=O)c2ccccc2)CC1 | . | -4 | . | . | 97
Cc1cc(C)c(NC(=O)c2cc(C(=O)O)ccc2C(=O)O)c([N+](=O)[O-])c1 | 12* | 16 | 602 | -1 | 100
CN(C)c1ccc(N2C(=NC(=O)CCC3CCCC3)SC3CS(=O)(=O)CC32)cc1 (stereo not drawn) | 1 | -3 | 357 | -8 | .
Cc1ccc(/C=C/S(=O)(=O)NCC(=O)OCC(=O)Nc2c(F)cccc2F)cc1 | -1 | -1 | 320 | 6 | 109
CC(=O)Nc1ccc(NC(=O)Nc2ccc(C)c(C)c2)cc1 | 4 | -10 | 108 | 7 | 102
COc1ccc(NC(=O)CN(C)S(=O)(=O)c2ccc(Br)s2)cc1 | -5 | -4 | 254 | -3 | -22*
COC(=O)c1c(-c2ccc(OC)cc2)sc2ccc(N3CCOCC3)cc12 | -3 | -6 | 339 | 14 | 66*
O=c1sc(N2CCN(c3ccccc3F)CC2)nc2ccsc12 | -4 | -4 | 382 | 2 | 95
CC(=O)Oc1cccc(/C=C2\Sc3ccccc3C2=O)c1 | 14* | -1 | 808 | 4 | .
COc1ccccc1N(CC(=O)N1CCN(c2ccccc2)CC1)S(=O)(=O)c1ccc(C)cc1 | 2 | 3 | 518 | 6 | 98

Screens from PubChem BioAssay.
